Data on 48 sequences can be found in the EternaBench riboswitch data.

In the series the test system is MS2 coat protein. Description: apparent Kd, MS2 coat protein; higher = weaker binding; RNA-MaP array; FMN 200 µM where present. Summed up: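 In 100 mM Tris-HCl pH 7.5, 80 mM KCl, 4 mM MgCl2, BSA, DTT, yeast tRNA and Tween-20, SNAP-549-labelled MS2 coat protein was titrated from 0.7 or 1.5 nM, doubling to 3 µM, over designs transcribed by stalled E. coli RNA polymerase on Illumina sequencing-chip clusters. This was done first without ligand, then with ligand held constant. After green signal was normalised to red-channel RNA signal and control-cluster median Fmax, the apparent Kd was taken as the median of filtered per-cluster binding-curve fits.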

The mark [1] stands for this setting: designed as: OFF switch for flavin mononucleotide, no ligand.
The mark [2] stands for this setting: ligand present: flavin mononucleotide, designed as: OFF switch for flavin mononucleotide.
Setting [3] is: designed as: ON switch for flavin mononucleotide, no ligand.
Where [4] appears, read: ligand present: flavin mononucleotide, designed as: ON switch for flavin mononucleotide.

Take “GCUGACGAUGUAGGAUAUCUCGACGAUAAGUCGAGAGAAGGACAUGAGGAUCACCCAUGUACUCCAACGUCAGCGAGGAAACUC”: the “apparent Kd” value is, setting by setting: under setting [1], 18.2 nM; under setting [2], 18.5 nM.
Take “ACUAUACGAGGAUAUACUGACAGGCCUCAGGCAUACAUCAAACAUGAGGAUCACCCAUGUAGAAGGCGUAUACU”: the “apparent Kd” value by setting is: under setting [1], 30.4 nM; under setting [2], 68.1 nM.
Turning to “AGCUACGUUUCGUAGCAGUGUCAUCGAGAAGGCCUCAUUACAUGAGGAUCACCCAUGUGAGCAUGGGAGGAUAUCGAUGAUACA”, the “apparent Kd” value is 406 nM under setting [3] and 129 nM under setting [4].
As for “UUUCCGCAAGGAUAUACGGGCUGUGCUUUUCAUUUCUUACAACAUGAGGAUCACCCAUGUAGAAGGUGCUUCUU”, the “apparent Kd” value by setting is: under setting [1], 208 nM; under setting [2], 217 nM.
As to “ACAAGAUCAGGAUAUACAUGAGGAUCACCCAUGUAUAUCAAAAAAGGGCUUUCUACAUGUAGAAGGGAUCUUGU”, the “apparent Kd” value by setting is: under setting [1], 13.9 nM; under setting [2], 11.8 nM.
The like results for “GCAUGAUACUAGGAUAUCAGCAUACUUCAAUGUUGAGAAGGAGUAACAUGAGGAUCACCCAUGUAUCCAACAUG” were, in that order, 59.4 nM and 166 nM.
The like results for “ACAGCUGAAGGAUAUACUUGGAAAAAAAAAAAAAAAAAAAAACAUGAGGAUCACCCAUGUAGAAGGUCAGCUGA” were, in that order, 52.9 nM and 78.5 nM.
Consider “UUGGACGUCGUAGGAUAUGUAAGAUAUUCCUACAUGAGGAUCACCCAUGUUGACAUGGAAGAAGGACAGAAGGACGAUGUCCAU”, for which the “apparent Kd” value is, setting by setting: under setting [3], 6.47 nM; under setting [4], 4.87 nM.
For the sequence “GUCAGCUCGUGAGGAUAUACAUGAGGAUCACCCAUGUGAUCAAUAGCAGCUUCGGCUGCAUACAUGUAGAAGGCACGAGCUGAU”, the “apparent Kd” value reads like this: under setting [1], 43.1 nM; under setting [2], 62.9 nM.
For “GUCAUCAUAUGAGGAUAUGACACCGAAACGGUGUCAGAAGGCAUGUCGAUAGACAUGAGGAUCACCCAUGUUUACAUGAUGACA”, the “apparent Kd” value came out at 84.3 nM under setting [3] and 19.7 nM under setting [4].
For “ACGGUGGUCACAGGAUAUCCGGCGCGCGUGCCUGGAGAAGGGUGACUCAGAACCACAUGAGGAUCACCCAUGUGCCUUGCCGUA”, in that order: 169 nM and 49.2 nM.
“AGUAUGUACGCAGGAUAUACAUGAGGAUCACCCAUGUGGAACAGUGUAGUGCUAGUUGAUCCUCAGUAGAAGGGCGGUCGAAUA”: the “apparent Kd” value by setting is: under setting [1], 62.5 nM; under setting [2], 91.6 nM.
Regarding “ACUGUCGCGUGAGGAUAUGGUCUGCAGUGCUGACCAGAAGGCAUGUCGAUAGACAUGAGGAUCACCCAUGUGGUUAGGGCGGCU”, the “apparent Kd” value reads like this: under setting [3], 619 nM; under setting [4], 298 nM.
In the case of “AGUAACAGAGGAUAUACUGUUUUAUGUGUUUAUUAUUUUGAACAUGAGGAUCACCCAUGUAGAAGGCUGAAUAA”, under setting [2], the “apparent Kd” value was found to be 21.9 nM.
Regarding “AGCUUGAGAGGAUAUACUUGAGUGAUAAAAGUCUGAUAACUACAUGAGGAUCACCCAUGUAGAAGGCUCUAGCA”, the “apparent Kd” value reads like this: under setting [1], 18.3 nM; under setting [2], 47.8 nM.
Take “CGUAGGAUGCAGAAGGCAUGAACAUGAGGAUCACCCAUGUUAAAAGACAUGAGGAUAUGCAUCCUACGAAAAGUGCGAAAGCAC”: the “apparent Kd” value by setting is: under setting [3], 5.15 nM; under setting [4], 4.54 nM.
On to “UGCAUGCUAGGAUAUACGAAACAUUAGGGUUCUUCGUAUGAACAUGAGGAUCACCCAUGUAGAAGGAGCGUGCU”, for which the “apparent Kd” value runs as follows: under setting [1], 35.5 nM; under setting [2], 191 nM.
For “CGCAAUAUACAGAAGGAGUUAUUGAGAGGUUUACUAGGAUAUGUUCACAUGAGGAUCACCCAUGUCAUAUGGUUUUUUAUUGCG”, in that order: 13.6 nM and 11.4 nM.
Take “AUAGUGCGCGAGAAGGACGUACCACAUGAGGAUCACCCAUGUGUGGUACGUAGGAUAUUGCACAUGAGGAUCACCCAUGUGGAU”: the “apparent Kd” value by setting is: under setting [3], 19.5 nM; under setting [4], 34.6 nM.
Turning to “AUGAGGUUAGGAUAUACAUGAGGAUCACCCAUGUUGAAAGGUUAGGUAGGCGGAGCUGGUAGAAGGAACGGAGC”, the “apparent Kd” value is, setting by setting: under setting [1], 39.7 nM; under setting [2], 31.8 nM.
The like results for “AAGAAUAGAAAGAUUAAUAUGAAUACAUGAGGAUCACCCAUGUAGGAUAUGCAGCUGAAUCAGCUGCAGAAGGACAAAAUAAAU” were, in that order, 9.15 nM and 9.08 nM.
For “GAGGCCAAAACAUGAGGAUCACCCAUGUGAGUGGUCCGAAUAUAGGAUAUCCACACGAGAAGUGUGGAGAAGGAUAAUGGCGUC”, in that order: 321 nM and 547 nM.
In the case of “CGUACCAUGUAGAAGGCAUAUCUCAAAGAGAUAUGAGGAUAUACAUGAGGAUCACCCAUGUAAAUGUACUCCAGGAAACUGGAA”, the “apparent Kd” value under setting [1] was 47.8 nM and the “apparent Kd” value under setting [2] was determined as 222 nM.
On to “CUAAUGUAGACAGGAUAUCCUGGACAUGAGGAUCACCCAUGUGCAUAAAAUGGAGAAGGGUCACGGAGGCCCUGUGGGCAGGGU”, for which the “apparent Kd” value is, setting by setting: under setting [3], 46.3 nM; under setting [4], 9.9 nM.
As to “AACAGCUCGUCAGGAUAUAUUAUAUUUAUAUGGCUGAAUGUACAUGAGGAUCACCCAUGUAGUUUGUAGAAGGGACGAGCUGAA”, the “apparent Kd” value runs as follows: under setting [1], 11.6 nM; under setting [2], 18.9 nM.
For “GGUUGGCGAGGAUAUACAUGAGGAUCACCCAUGUGAGAGAAAAAAGUGAGUAAGAAAAGUAGAAGGCGCUGACG”, in that order: 40.1 nM and 302 nM.
For “AAAUUUAACGAAGGAUAUGGUUACAUGAGGAUCACCCAUGUGUGCCUUGUGAUUUUGUUUAAGUUCCAGAAGGUCGUAUACAUA”, in that order: 26.4 nM and 168 nM.
The like results for “AAUAUAAGAGCUGGCUCUAAAAGAACAUGAGGAUCACCCAUGUAGGAUAUCAGCACGAUAAGUGCUGAGAAGGACAACCAGCUC” were, in that order, 16.7 nM and 15.7 nM.
In the case of “AUGCGGUCAGGAUAUGCAUGGCGGGACUUGCGUCGUGGCGUGGAGAAGGGACAUGAGGAUCACCCAUGUGGCGA”, the “apparent Kd” value is, setting by setting: under setting [1], 77.3 nM; under setting [2], 82.6 nM.
For “GGUGGACAUGAGGAUCACCCAUGUGAGGAUAUCGGCUAUCUACUCGCUGACGGCUGCUCGAGAAGGCGCAUUGU”, in that order: 62.1 nM and 58.8 nM.
For “GUCAUGUUAGGAUAUCUGGCAUGUGACUUCGGUCACUGUCCAGAGAAGGAACAUGAGGAUCACCCAUGUUGGAC”, in that order: 75.1 nM and 57.1 nM.
For “CGUUUGUAAGGAUAUAGCCACAUUACGAAUAAGUAGUGUGGCUAGAAGGUACAUGAGGAUCACCCAUGUAUGGG”, in that order: 157 nM and 192 nM.
Regarding “UCGACCGGAGGAUAUCACGUAAAGUACAUGAGGAUCACCCAUGUGUGAUGACUCGAGUCGUGAGAAGGCCGAUAUG”, the “apparent Kd” value runs as follows: under setting [1], 76.4 nM; under setting [2], 172 nM.
The like results for “ACAUUUGGAGGAUAUACCGCUAAGUCAAAUGCAGACCUCCCACAUGAGGAUCACCCAUGUAGAAGGUCAUCUGG” were, in that order, 17.1 nM and 17.6 nM.
On to “UAGCCUGUAGGAGUGGAAGCCGGUAGAAGGCAGCAUUGAUGGACCGACAUGAGGAUCACCCAUGUUGAGGAUAUACCGGGCACU”, for which the “apparent Kd” value is, setting by setting: under setting [1], 39.3 nM; under setting [2], 247 nM.
For “UUUUAACAUGAGGAUCACCCAUGUGAGGAUAUCGAAAUUUAUAUUAAUAUUAUUUUUUCGAGAAGGCACAUUUU”, the “apparent Kd” value stood at 124 nM under setting [1] and 155 nM under setting [2].
As to “UUGUGCUUAGAGAAGGUUCAAACUACAUAUUGCGCACAUGAGGAUCACCCAUGUUGGUGAAUAAGAAAGGAUAUUUGACUGUAC”, the “apparent Kd” value runs as follows: under setting [1], 118 nM; under setting [2], 85.2 nM.
For “UUAUGUUAUGUAGGAUAUCACUUUAAUUGAUUAAUAUAUGAAUAUUGAAUUUGAGAAGGACAUUUACAUGAGGAUCACCCAUGU”, in that order: 16.2 nM and 13.6 nM.
The like results for “UUCGUGCAGCUUUGCUGUACGCGUACAUGAGGAUCACCCAUGUAGGAUAUGGUAGGCUUUGCUUACUAGAAGGAUAUAGUGAUC” were, in that order, 153 nM and 221 nM.
Regarding “CGCUACGUUUCGUAGCAGUGUCAUCGAGAAGGCCCUGACAUGAGGAUCACCCAUGUUGUUACAUGGGAGGAUAUCGAUGAUACU”, the “apparent Kd” value by setting is: under setting [3], 13.4 nM; under setting [4], 5.25 nM.
Consider “UGGGUGGUCCGAGGAUAUGUCACAUGAGGAUCACCCAUGUAAAACCAAGAGACAGAAGGCGGACAUAGACGCCCAAUUGCGCUC”, for which the “apparent Kd” value reads like this: under setting [3], 30.7 nM; under setting [4], 5.03 nM.
“CGCAAACAUGAGGAUCACCCAUGUGAGGAUAUGUGAGCACGAGAAAGAUAAAGUGAGCACAGAAGGCACAAGCG”: the “apparent Kd” value under setting [1] worked out at 60.4 nM and the “apparent Kd” value under setting [2] was 62.9 nM.
The like results for “ACUAAACGAGGAUAUACUGACAGGCCUCAGGCAUACAUCAAACAUGAGGAUCACCCAUGUAGAAGGCGUAAACU” were, in that order, 32.8 nM and 32.8 nM.
The like results for “GGAUAGGACAGAGGAUAUACCGAUAGGAUCUACUAUCGAACAAUCCUCACAUGAGGAUCACCCAUGUAGAAGGCUGUCCUAUCG” were, in that order, 23.9 nM and 274 nM.
As for “GUAUGGAUUACAGGAUAUGUUAGUUUUAAGUGUAUUGGUUAUUACUUAAUUACAGAAGGGUAUUACAUGAGGAUCACCCAUGUA”, the “apparent Kd” value under setting [3] turned out to be 16 nM and the “apparent Kd” value under setting [4] was 11.5 nM.
Regarding “UAUAUACAUGAGGAUCACCCAUGUAAGGAUAUGCAUUAUUAUUAUUAUUAUUAUUAUAGCAGAAGGUACAAUAU”, the “apparent Kd” value amounted to 32.1 nM under setting [1] and 31.3 nM under setting [2].
“ACACCACAUGAGGAUCACCCAUGUAAAGCGUAGCAAGGAUAUGGGCACGGAUAAUUCCGAUCAGAAGGUGUAACGU”: the “apparent Kd” value is 51.2 nM under setting [3] and 118 nM under setting [4].
Consider “GGAUCGAAUGUGAGGAUAUGCUGGUCCUUGGAUCAGCAGAAGGCACAUGAGGAUCACCCAUGUGACCUAGAUCC”, for which the “apparent Kd” value by setting is: under setting [1], 32.7 nM; under setting [2], 430 nM.
